A short description of experiment [1]: Antiproliferative activity against human H1299 cells by XTT assay. The format is functional, cell-based. The following applies: NCI-H1299. A digest of the protocol: (§1)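 Cells (5 × 10³/well) exposed to compound for 72 h in medium with 10% FBS, medium changed and cells incubated another day. Percent of control growth from mean absorbance (n = 3).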
The next experiment deals with A549. The experiment in a line: Antiproliferative activity against human A549 cells by XTT assay. Type of experiment: functional, cell-based. The method in brief:
as §1
On the technique in general: Tetrazolium dyes change colour on reduction, which living cells bring about.

Another experiment deals with MCF7. The experiment in a line: Antiproliferative activity against human MCF7 cells by XTT assay. The format is functional, cell-based. The method in brief:
as §1

The next experiment deals with MDA-MB-231. The experiment in a line: Antiproliferative activity against human MDA-MB-231 cells by XTT assay. Type of experiment: functional, cell-based. The method in brief: as §1
In another experiment the test system is MRC5. The experiment in a line: Antiproliferative activity against human MRC5 cells by XTT assay. The format is cell-based. A digest of the protocol: as §1
The target in experiment [2] is 72 kDa type IV collagenase (Homo sapiens) (UniProt P08253). The experiment in a line: Inhibition of MMP2 activity in human H1299 cells after 24 hrs by gelatin zymography. The format is cell-based. A digest of the protocol: (§2)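 3 × 10⁵ H1299 cells cultured 24 h with compound. Conditioned medium run on 10% SDS-PAGE with 1% gelatin, gel incubated overnight at 37 °C in 40 mM Tris-HCl pH 8.0, 10 mM CaCl₂, 0.02% NaN₃, then Coomassie-stained and destained. Bands quantified versus vehicle; n = 3.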

The target in experiment [3] is Matrix metalloproteinase-9 (Homo sapiens) (UniProt P14780). The experiment in a line: Inhibition of MMP9 activity in human H1299 cells after 24 hrs by gelatin zymography. The format is cell-based. The method in brief: as §2
Experiment [4] deals with MAP kinase p38 (Homo sapiens) (UniProt O15264+Q15759+Q16539+P53778). The experiment in a line: Increase in p38 phosphorylation in human H1299 cells at 1 to 5 uM after 24 hrs by Western blotting method. Type of experiment: cell-based. The method in brief:
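H1299 cells given vehicle or 0.2, 0.5, 1, 2 and 5 µM compound. Lysate proteins probed with primary and secondary antibodies after 5% milk blocking, ECL chemiluminescence detection. β-actin as internal control; each blot representative of three independent experiments.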
On the technique in general: Immunoblotting shows a protein as a band on a membrane.

The target in experiment [5] is 72 kDa type IV collagenase (Homo sapiens) (UniProt P08253). The experiment in a line: Residual MMP2 activity in human H1299 cells at 1 uM after 24 hrs by gelatin zymography.
For experiment [6] the target is unchanged. The experiment in a line: Residual MMP2 activity in human H1299 cells at 2 uM after 24 hrs by gelatin zymography.
For experiment [7] the target is unchanged. The experiment in a line: Residual MMP2 activity in human H1299 cells at 5 uM after 24 hrs by gelatin zymography.
Experiment [8] addresses Matrix metalloproteinase-9 (Homo sapiens) (UniProt P14780). The experiment in a line: Inhibition of MMP9 activity in human H1299 cells at 1 uM after 24 hrs by gelatin zymography; values are per cent of control.
The target is the same in experiment [9]. The experiment in a line: Inhibition of MMP9 activity in human H1299 cells at 2 uM after 24 hrs by gelatin zymography; values are per cent of control.

This is an account of results in ChEMBL document CHEMBL3351563, “Discovery of 2-[2-(5-nitrofuran-2-yl)vinyl]quinoline derivatives as a novel type of antimetastatic agents” (Bioorg Med Chem, 2015).

Active and inactive are the calls of the source. The rule behind the calls is not given here.

Matrix metalloproteinase-9 (Homo sapiens), sequence (P14780 whole entry): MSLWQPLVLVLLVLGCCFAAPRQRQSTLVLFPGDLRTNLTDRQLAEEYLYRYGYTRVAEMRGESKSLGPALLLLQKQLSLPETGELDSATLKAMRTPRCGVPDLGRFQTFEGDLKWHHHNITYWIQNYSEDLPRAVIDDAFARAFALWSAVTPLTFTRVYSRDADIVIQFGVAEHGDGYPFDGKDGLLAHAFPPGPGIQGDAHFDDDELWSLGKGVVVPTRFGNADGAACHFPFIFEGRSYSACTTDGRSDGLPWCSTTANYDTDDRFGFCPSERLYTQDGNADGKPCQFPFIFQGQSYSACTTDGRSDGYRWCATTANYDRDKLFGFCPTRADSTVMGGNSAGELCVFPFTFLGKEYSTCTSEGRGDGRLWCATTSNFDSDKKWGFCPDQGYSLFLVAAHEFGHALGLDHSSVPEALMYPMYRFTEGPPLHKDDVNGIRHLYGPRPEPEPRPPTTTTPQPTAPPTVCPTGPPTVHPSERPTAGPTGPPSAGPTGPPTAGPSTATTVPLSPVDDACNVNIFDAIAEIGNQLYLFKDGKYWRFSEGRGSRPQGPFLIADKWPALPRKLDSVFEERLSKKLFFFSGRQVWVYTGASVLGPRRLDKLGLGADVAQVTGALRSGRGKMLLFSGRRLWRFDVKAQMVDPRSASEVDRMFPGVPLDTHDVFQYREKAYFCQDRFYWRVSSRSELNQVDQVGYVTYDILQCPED
72 kDa type IV collagenase (Homo sapiens), sequence (P08253 110-660 limits assumed): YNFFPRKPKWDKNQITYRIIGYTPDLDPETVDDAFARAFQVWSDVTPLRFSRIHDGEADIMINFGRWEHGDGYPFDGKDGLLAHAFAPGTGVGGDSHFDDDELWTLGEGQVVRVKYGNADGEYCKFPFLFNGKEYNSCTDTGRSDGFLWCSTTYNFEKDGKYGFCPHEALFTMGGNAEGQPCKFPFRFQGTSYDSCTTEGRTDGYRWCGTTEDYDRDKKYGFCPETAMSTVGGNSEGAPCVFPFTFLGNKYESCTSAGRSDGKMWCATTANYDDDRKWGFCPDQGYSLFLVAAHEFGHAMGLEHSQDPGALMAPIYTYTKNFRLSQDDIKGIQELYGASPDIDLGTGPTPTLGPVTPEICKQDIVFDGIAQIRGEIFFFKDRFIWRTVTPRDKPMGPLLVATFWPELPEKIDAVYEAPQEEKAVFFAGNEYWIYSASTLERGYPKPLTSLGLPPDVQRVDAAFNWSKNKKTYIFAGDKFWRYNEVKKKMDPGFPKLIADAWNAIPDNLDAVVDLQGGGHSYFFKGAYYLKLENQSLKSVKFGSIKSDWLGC

`COc1ccc2c(c1)C(=O)c1c-2c(C)nc2ccc(OC)cc12`: the IC50 stood at 33700 nM in experiment [1]; 75900 nM in the experiment on A549; 42000 nM in the experiment on MCF7; 62300 nM in the experiment with MDA-MB-231; 78400 nM in the experiment with MRC5.

With `COc1ccc(-c2cc3cc(OC)ccc3nc2/C=C/c2ccc([N+](=O)[O-])o2)cc1`, the inhibition result in experiment [2] and in experiment [3] was “Dose-dependent effect” in each case. In [4], the outcome was Active. Further, the residual activity in experiment [5] was 75.5%; in [6] it was 63.7%; in experiment [7] it was 56.3%; in experiment [8], 63.9%; in experiment [9], 31.5%.

Turning to `COc1ccc2c(c1)C(=O)c1c-2c(C)nc2ccc(F)cc12`, the IC50 in [1] was determined as 31600 nM; in the experiment on A549, 71100 nM; with MCF7 it was 39600 nM; in the experiment with MDA-MB-231, 52100 nM; with MRC5, 43200 nM.

For `COc1ccc2c(c1)C(=O)c1c-2c(C)nc2ccccc12`, the IC50 in [1] is 21400 nM; with A549, 61600 nM; with MCF7, 32600 nM; in the experiment with MDA-MB-231, 42000 nM; with MRC5, 65400 nM.

Regarding `COc1ccc2c(c1)C(=O)c1c-2c(/C=C/c2ccc([N+](=O)[O-])o2)nc2ccccc12`, the IC50 in experiment [1] turned out to be 80 nM; with A549 it was 70 nM; in the experiment with MCF7, 620 nM; in the experiment with MDA-MB-231, 95 nM; in the experiment on MRC5 it was 93 nM.

Regarding `COc1ccc2c(c1)C(=O)c1c-2c(/C=C/c2ccc([N+](=O)[O-])o2)nc2ccc(F)cc12`, the IC50 turned out to be 460 nM in [1]; 740 nM in the experiment with A549; 580 nM in the experiment with MCF7; 93 nM with MDA-MB-231; 800 nM in the experiment on MRC5.

Consider `COc1cccc2c1C(=O)c1c(O)c3c(c(O)c1C2=O)C[C@@](O)(C(C)=O)C[C@@H]3O[C@H]1C[C@H](N)[C@H](O)[C@H](C)O1` [DAUNORUBICIN], for which the IC50 in [1] is 96 nM; in the experiment on A549, 80 nM; in the experiment on MCF7 it was 650 nM; with MDA-MB-231, 91 nM; in the experiment on MRC5, 78 nM.

Take `COc1ccc2c(c1)C(=O)c1c-2c(/C=C/c2ccc([N+](=O)[O-])o2)nc2ccc(OC)cc12`: the IC50 worked out at 890 nM in experiment [1]; 1320 nM in the experiment on A549; 870 nM in the experiment with MCF7; 930 nM with MDA-MB-231; 6070 nM in the experiment with MRC5.

Usually IC50 stands for the midpoint of a concentration-inhibition curve. A high value points to lower potency. In general, residual activity refers to what remains of the control signal, in per cent. Low values mean a large loss of activity, high ones a small loss of activity.
